# ChEMBL document CHEMBL3297679, “Studies on molecular properties prediction, antitubercular and antimicrobial activities of novel quinoline based pyrimidine motifs” (Bioorg Med Chem Lett, 2014)
# pIC50: −log10 of the molar value.
# Test system: Streptococcus pyogenes
# Assay: Ratio of ciprofloxacin MIC to compound MIC for Streptococcus pyogenes MTCC 442
# Assay type: functional
# Conditions: not given
row,SMILES,Ratio
1,N#CCCSC1=NC(c2ccc(O)cc2)=CC(c2cc3cc(Cl)ccc3nc2Cl)N1 (stereo unspecified),4
2,COc1ccc(C2=CC(c3cc4cc(Cl)ccc4nc3Cl)NC(SCCC#N)=N2)cc1 (stereo unspecified),4
3,Cc1ccc(C2=CC(c3cc4cc(Cl)ccc4nc3Cl)NC(SCCC#N)=N2)cc1 (stereo unspecified),2

# Test system: Aspergillus niger
# Assay: Antifungal activity against Aspergillus niger MTCC 282 by conventional broth microdilution method
# Assay type: functional
# Conditions: not given
row,SMILES,MIC [µg/mL]
1,N#CCCSC1=NC(c2ccc(O)cc2)=CC(c2cc3cc(Cl)ccc3nc2Cl)N1 (stereo unspecified),25
2,COc1cccc(C2=CC(c3cc4cc(Cl)ccc4nc3Cl)NC(SCCC#N)=N2)c1 (stereo unspecified),500
3,COc1ccc(C2=CC(c3cc4cc(Cl)ccc4nc3Cl)NC(SCCC#N)=N2)cc1 (stereo unspecified),250
4,N#CCCSC1=NC(c2cccc(Br)c2)=CC(c2cc3cc(Cl)ccc3nc2Cl)N1 (stereo unspecified),500
5,N#CCCSC1=NC(c2ccc(Br)cc2)=CC(c2cc3cc(Cl)ccc3nc2Cl)N1 (stereo unspecified),1000
6,N#CCCSC1=NC(c2ccccc2)=CC(c2cc3cc(Cl)ccc3nc2Cl)N1 (stereo unspecified),1000
7,N#CCCSC1=NC(c2cccc(Cl)c2)=CC(c2cc3cc(Cl)ccc3nc2Cl)N1 (stereo unspecified),500
8,N#CCCSC1=NC(c2ccc(Cl)cc2)=CC(c2cc3cc(Cl)ccc3nc2Cl)N1 (stereo unspecified),500
9,Cc1ccc(C2=CC(c3cc4cc(Cl)ccc4nc3Cl)NC(SCCC#N)=N2)cc1 (stereo unspecified),500

# Test system: Staphylococcus aureus
# Assay: Ratio of ciprofloxacin MIC to compound MIC for Staphylococcus aureus MTCC 96
# Assay type: functional
# Conditions: not given
row,SMILES,Ratio
1,N#CCCSC1=NC(c2ccc(O)cc2)=CC(c2cc3cc(Cl)ccc3nc2Cl)N1 (stereo unspecified),4
2,COc1ccc(C2=CC(c3cc4cc(Cl)ccc4nc3Cl)NC(SCCC#N)=N2)cc1 (stereo unspecified),4
3,Cc1ccc(C2=CC(c3cc4cc(Cl)ccc4nc3Cl)NC(SCCC#N)=N2)cc1 (stereo unspecified),2

# Test system: Candida albicans
# Assay: Antifungal activity against Candida albicans MTCC 227 by conventional broth microdilution method
# Assay type: functional
# Conditions: not given
row,SMILES,MIC [µg/mL]
1,N#CCCSC1=NC(c2ccc(O)cc2)=CC(c2cc3cc(Cl)ccc3nc2Cl)N1 (stereo unspecified),250
2,COc1cccc(C2=CC(c3cc4cc(Cl)ccc4nc3Cl)NC(SCCC#N)=N2)c1 (stereo unspecified),500
3,COc1ccc(C2=CC(c3cc4cc(Cl)ccc4nc3Cl)NC(SCCC#N)=N2)cc1 (stereo unspecified),1000
4,N#CCCSC1=NC(c2cccc(Br)c2)=CC(c2cc3cc(Cl)ccc3nc2Cl)N1 (stereo unspecified),> 1000
5,N#CCCSC1=NC(c2ccc(Br)cc2)=CC(c2cc3cc(Cl)ccc3nc2Cl)N1 (stereo unspecified),500
6,N#CCCSC1=NC(c2ccccc2)=CC(c2cc3cc(Cl)ccc3nc2Cl)N1 (stereo unspecified),1000
7,N#CCCSC1=NC(c2cccc(Cl)c2)=CC(c2cc3cc(Cl)ccc3nc2Cl)N1 (stereo unspecified),> 1000
8,N#CCCSC1=NC(c2ccc(Cl)cc2)=CC(c2cc3cc(Cl)ccc3nc2Cl)N1 (stereo unspecified),> 1000
9,Cc1ccc(C2=CC(c3cc4cc(Cl)ccc4nc3Cl)NC(SCCC#N)=N2)cc1 (stereo unspecified),500

# Test system: Escherichia coli
# Assay: Antibacterial activity against Escherichia coli MTCC 443 by conventional broth microdilution method
# Assay type: functional
# Conditions: not given
row,SMILES,MIC [µg/mL]
1,N#CCCSC1=NC(c2ccc(O)cc2)=CC(c2cc3cc(Cl)ccc3nc2Cl)N1 (stereo unspecified),50
2,COc1cccc(C2=CC(c3cc4cc(Cl)ccc4nc3Cl)NC(SCCC#N)=N2)c1 (stereo unspecified),100
3,COc1ccc(C2=CC(c3cc4cc(Cl)ccc4nc3Cl)NC(SCCC#N)=N2)cc1 (stereo unspecified),25
4,N#CCCSC1=NC(c2cccc(Br)c2)=CC(c2cc3cc(Cl)ccc3nc2Cl)N1 (stereo unspecified),> 1000
5,N#CCCSC1=NC(c2ccc(Br)cc2)=CC(c2cc3cc(Cl)ccc3nc2Cl)N1 (stereo unspecified),1000
6,N#CCCSC1=NC(c2ccccc2)=CC(c2cc3cc(Cl)ccc3nc2Cl)N1 (stereo unspecified),500
7,N#CCCSC1=NC(c2cccc(Cl)c2)=CC(c2cc3cc(Cl)ccc3nc2Cl)N1 (stereo unspecified),1000
8,N#CCCSC1=NC(c2ccc(Cl)cc2)=CC(c2cc3cc(Cl)ccc3nc2Cl)N1 (stereo unspecified),1000
9,Cc1ccc(C2=CC(c3cc4cc(Cl)ccc4nc3Cl)NC(SCCC#N)=N2)cc1 (stereo unspecified),50

# Test system: HeLa
# Assay: Cytotoxicity against human HeLa cells after 24 hrs incubation by MTT assay
# Assay type: functional, cell-based
# Conditions: not given
# In short: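 HeLa cells (1.0 × 10⁴) were exposed to a range of test compound concentrations for 24 h at 37 °C under 5% CO₂. MTT was then added, the supernatant was discarded, and the formazan was dissolved in DMSO. Absorbance was read at 540 nm, and IC₅₀ was reported in µM.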
row,SMILES,pIC50
1,N#CCCSC1=NC(c2ccc(O)cc2)=CC(c2cc3cc(Cl)ccc3nc2Cl)N1 (stereo unspecified),< 4.00
2,COc1ccc(C2=CC(c3cc4cc(Cl)ccc4nc3Cl)NC(SCCC#N)=N2)cc1 (stereo unspecified),< 4.00
3,Cc1ccc(C2=CC(c3cc4cc(Cl)ccc4nc3Cl)NC(SCCC#N)=N2)cc1 (stereo unspecified),4.03

# Test system: Pseudomonas aeruginosa
# Assay: Antibacterial activity against Pseudomonas aeruginosa MTCC 1688 by conventional broth microdilution method
# Assay type: functional
# Conditions: not given
row,SMILES,MIC [µg/mL]
1,N#CCCSC1=NC(c2ccc(O)cc2)=CC(c2cc3cc(Cl)ccc3nc2Cl)N1 (stereo unspecified),25
2,COc1cccc(C2=CC(c3cc4cc(Cl)ccc4nc3Cl)NC(SCCC#N)=N2)c1 (stereo unspecified),250
3,COc1ccc(C2=CC(c3cc4cc(Cl)ccc4nc3Cl)NC(SCCC#N)=N2)cc1 (stereo unspecified),25
4,N#CCCSC1=NC(c2cccc(Br)c2)=CC(c2cc3cc(Cl)ccc3nc2Cl)N1 (stereo unspecified),1000
5,N#CCCSC1=NC(c2ccc(Br)cc2)=CC(c2cc3cc(Cl)ccc3nc2Cl)N1 (stereo unspecified),500
6,N#CCCSC1=NC(c2ccccc2)=CC(c2cc3cc(Cl)ccc3nc2Cl)N1 (stereo unspecified),250
7,N#CCCSC1=NC(c2cccc(Cl)c2)=CC(c2cc3cc(Cl)ccc3nc2Cl)N1 (stereo unspecified),500
8,N#CCCSC1=NC(c2ccc(Cl)cc2)=CC(c2cc3cc(Cl)ccc3nc2Cl)N1 (stereo unspecified),500
9,Cc1ccc(C2=CC(c3cc4cc(Cl)ccc4nc3Cl)NC(SCCC#N)=N2)cc1 (stereo unspecified),50

# Test system: Mycobacterium tuberculosis
# Assay: Antimycobacterial activity against Mycobacterium tuberculosis H37Rv by Lowenstein-Jensen slope method
# Assay type: functional
# Conditions: not given
row,SMILES,inhibition (INH) [%]
1,N#CCCSC1=NC(c2ccc(O)cc2)=CC(c2cc3cc(Cl)ccc3nc2Cl)N1 (stereo unspecified),99
2,COc1cccc(C2=CC(c3cc4cc(Cl)ccc4nc3Cl)NC(SCCC#N)=N2)c1 (stereo unspecified),97
3,COc1ccc(C2=CC(c3cc4cc(Cl)ccc4nc3Cl)NC(SCCC#N)=N2)cc1 (stereo unspecified),99
4,N#CCCSC1=NC(c2cccc(Br)c2)=CC(c2cc3cc(Cl)ccc3nc2Cl)N1 (stereo unspecified),66
5,N#CCCSC1=NC(c2ccc(Br)cc2)=CC(c2cc3cc(Cl)ccc3nc2Cl)N1 (stereo unspecified),58
6,N#CCCSC1=NC(c2ccccc2)=CC(c2cc3cc(Cl)ccc3nc2Cl)N1 (stereo unspecified),62
7,N#CCCSC1=NC(c2cccc(Cl)c2)=CC(c2cc3cc(Cl)ccc3nc2Cl)N1 (stereo unspecified),62
8,N#CCCSC1=NC(c2ccc(Cl)cc2)=CC(c2cc3cc(Cl)ccc3nc2Cl)N1 (stereo unspecified),42
9,Cc1ccc(C2=CC(c3cc4cc(Cl)ccc4nc3Cl)NC(SCCC#N)=N2)cc1 (stereo unspecified),98

# Same assay, conditions: Mycobacterium tuberculosis, H37Rv
row,SMILES,MIC [µg/mL]
1,N#CCCSC1=NC(c2ccc(O)cc2)=CC(c2cc3cc(Cl)ccc3nc2Cl)N1 (stereo unspecified),3.12
2,COc1cccc(C2=CC(c3cc4cc(Cl)ccc4nc3Cl)NC(SCCC#N)=N2)c1 (stereo unspecified),12.5
3,COc1ccc(C2=CC(c3cc4cc(Cl)ccc4nc3Cl)NC(SCCC#N)=N2)cc1 (stereo unspecified),0.2
4,Cc1ccc(C2=CC(c3cc4cc(Cl)ccc4nc3Cl)NC(SCCC#N)=N2)cc1 (stereo unspecified),3.12

# Test system: Pseudomonas aeruginosa
# Assay: Ratio of ciprofloxacin MIC to compound MIC for Pseudomonas aeruginosa MTCC 1688
# Assay type: functional
# Conditions: not given
row,SMILES,Ratio
1,N#CCCSC1=NC(c2ccc(O)cc2)=CC(c2cc3cc(Cl)ccc3nc2Cl)N1 (stereo unspecified),2

# Test system: Streptococcus pyogenes
# Assay: Antibacterial activity against Streptococcus pyogenes MTCC 442 by conventional broth microdilution method
# Assay type: functional
# Conditions: not given
row,SMILES,MIC [µg/mL]
1,N#CCCSC1=NC(c2ccc(O)cc2)=CC(c2cc3cc(Cl)ccc3nc2Cl)N1 (stereo unspecified),12.5
2,COc1cccc(C2=CC(c3cc4cc(Cl)ccc4nc3Cl)NC(SCCC#N)=N2)c1 (stereo unspecified),100
3,COc1ccc(C2=CC(c3cc4cc(Cl)ccc4nc3Cl)NC(SCCC#N)=N2)cc1 (stereo unspecified),25
4,N#CCCSC1=NC(c2cccc(Br)c2)=CC(c2cc3cc(Cl)ccc3nc2Cl)N1 (stereo unspecified),1000
5,N#CCCSC1=NC(c2ccc(Br)cc2)=CC(c2cc3cc(Cl)ccc3nc2Cl)N1 (stereo unspecified),500
6,N#CCCSC1=NC(c2ccccc2)=CC(c2cc3cc(Cl)ccc3nc2Cl)N1 (stereo unspecified),250
7,N#CCCSC1=NC(c2cccc(Cl)c2)=CC(c2cc3cc(Cl)ccc3nc2Cl)N1 (stereo unspecified),500
8,N#CCCSC1=NC(c2ccc(Cl)cc2)=CC(c2cc3cc(Cl)ccc3nc2Cl)N1 (stereo unspecified),500
9,Cc1ccc(C2=CC(c3cc4cc(Cl)ccc4nc3Cl)NC(SCCC#N)=N2)cc1 (stereo unspecified),25

# Test system: Aspergillus clavatus
# Assay: Antifungal activity against Aspergillus clavatus MTCC 1323 by conventional broth microdilution method
# Assay type: functional
# Conditions: not given
row,SMILES,MIC [µg/mL]
1,N#CCCSC1=NC(c2ccc(O)cc2)=CC(c2cc3cc(Cl)ccc3nc2Cl)N1 (stereo unspecified),25
2,COc1cccc(C2=CC(c3cc4cc(Cl)ccc4nc3Cl)NC(SCCC#N)=N2)c1 (stereo unspecified),100
3,COc1ccc(C2=CC(c3cc4cc(Cl)ccc4nc3Cl)NC(SCCC#N)=N2)cc1 (stereo unspecified),250
4,N#CCCSC1=NC(c2cccc(Br)c2)=CC(c2cc3cc(Cl)ccc3nc2Cl)N1 (stereo unspecified),1000
5,N#CCCSC1=NC(c2ccc(Br)cc2)=CC(c2cc3cc(Cl)ccc3nc2Cl)N1 (stereo unspecified),500
6,N#CCCSC1=NC(c2ccccc2)=CC(c2cc3cc(Cl)ccc3nc2Cl)N1 (stereo unspecified),500
7,N#CCCSC1=NC(c2cccc(Cl)c2)=CC(c2cc3cc(Cl)ccc3nc2Cl)N1 (stereo unspecified),1000
8,N#CCCSC1=NC(c2ccc(Cl)cc2)=CC(c2cc3cc(Cl)ccc3nc2Cl)N1 (stereo unspecified),1000
9,Cc1ccc(C2=CC(c3cc4cc(Cl)ccc4nc3Cl)NC(SCCC#N)=N2)cc1 (stereo unspecified),250

# Test system: Staphylococcus aureus
# Assay: Antibacterial activity against Staphylococcus aureus MTCC 96 by conventional broth microdilution method
# Assay type: functional
# Conditions: not given
row,SMILES,MIC [µg/mL]
1,N#CCCSC1=NC(c2ccc(O)cc2)=CC(c2cc3cc(Cl)ccc3nc2Cl)N1 (stereo unspecified),25
2,COc1cccc(C2=CC(c3cc4cc(Cl)ccc4nc3Cl)NC(SCCC#N)=N2)c1 (stereo unspecified),50
3,COc1ccc(C2=CC(c3cc4cc(Cl)ccc4nc3Cl)NC(SCCC#N)=N2)cc1 (stereo unspecified),12.5
4,N#CCCSC1=NC(c2cccc(Br)c2)=CC(c2cc3cc(Cl)ccc3nc2Cl)N1 (stereo unspecified),500
5,N#CCCSC1=NC(c2ccc(Br)cc2)=CC(c2cc3cc(Cl)ccc3nc2Cl)N1 (stereo unspecified),250
6,N#CCCSC1=NC(c2ccccc2)=CC(c2cc3cc(Cl)ccc3nc2Cl)N1 (stereo unspecified),100
7,N#CCCSC1=NC(c2cccc(Cl)c2)=CC(c2cc3cc(Cl)ccc3nc2Cl)N1 (stereo unspecified),250
8,N#CCCSC1=NC(c2ccc(Cl)cc2)=CC(c2cc3cc(Cl)ccc3nc2Cl)N1 (stereo unspecified),250
9,Cc1ccc(C2=CC(c3cc4cc(Cl)ccc4nc3Cl)NC(SCCC#N)=N2)cc1 (stereo unspecified),25
